Results as given in ChEMBL document CHEMBL1158012, “Sapinofuranones A and B, two new 2(3H)-dihydrofuranones produced by sphaeropsis sapinea, a common pathogen of conifers” (J Nat Prod, 1999).

Columns and labels:
Format in all cases: organism-based
Conditions in all cases: in vivo
[1] = test system: Hesperocyparis macrocarpa; test: Phytotoxicity against Cupressus macrocarpa var. lambertiana assessed as sapwood stain like symptoms on seedlings at 0.1 to 0.2 mg/ml after 96 hrs
How it was run: (§1)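 A 0.1 mg/mL solution was injected into the cortical tissue 25 cm from the apex of 3-year-old cypress or 2-year-old pine seedlings. Stain, needle and blight symptoms were then scored.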

[2] = test system: Pinus radiata; test: Phytotoxicity against Pinus radiata L assessed as appearance of severe needles on seedlings at 0.1 to 0.2 mg/ml after 96 hrs; how it was run: as §1
[3] = test system: Pinus radiata; test: Phytotoxicity against Pinus radiata L assessed as yellowing of twigs at 0.1 to 0.2 mg/ml after 96 hrs
How it was run: (§2)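 Severed cypress or pine twig cuttings were placed in 3 mL of test solution at 0.1-0.2 mg/mL for 96 h, then moved to distilled water. They were kept in a growth chamber at 23 °C, 60% relative humidity and low light. Symptoms were scored over 21 days.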

[4] = test system: Pinus halepensis; test: Phytotoxicity against Pinus halepensis L assessed as appearance of severe needles on seedlings at 0.1 to 0.2 mg/ml after 96 hrs; how it was run: as §1
[5] = test system: Hesperocyparis arizonica; test: Phytotoxicity against Cupressus arizonica assessed as browning of twigs at 0.1 to 0.2 mg/ml after 96 hrs; how it was run: as §2
[6] = test system: Pinus halepensis; test: Phytotoxicity against Pinus halepensis L assessed as yellowing of twigs at 0.1 to 0.2 mg/ml after 96 hrs; how it was run: as §2
[7] = test system: Hesperocyparis arizonica; test: Phytotoxicity against Cupressus arizonica assessed as sapwood stain like symptoms on seedlings at 0.1 to 0.2 mg/ml after 96 hrs; how it was run: as §1
[8] = test system: Cupressus sempervirens; test: Phytotoxicity against Cupressus sempervirens var. pyramidalis assessed as sapwood stain like symptoms on seedlings at 0.1 to 0.2 mg/ml after 96 hrs; how it was run: as §1
[9] = test system: Solanum lycopersicum; test: Phytotoxicity against Lycopersicon esculatum L var. Marmande assessed as appearance of epinasty on petioles at 0.05 to 0.1 mg/ml after 48 hrs
How it was run: (§3)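 Tomato (var. Marmande) seedlings were grown at 25 °C, 70-80% relative humidity and a 12 h photoperiod. Cuttings from 21-day-old seedlings were placed in 3 mL of solution at 0.05-0.1 mg/mL for 48 h, then moved to distilled water. Epinasty and browning were scored over 2 days.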

[10] = test system: Solanum lycopersicum; test: Phytotoxicity against Lycopersicon esculatum L var. Marmande assessed as browning of petioles and leaves at 0.05 to 0.1 mg/ml after 48 hrs; how it was run: as §3
[11] = test system: Cupressus sempervirens; test: Phytotoxicity against Cupressus sempervirens var. pyramidalis assessed as browning of twigs at 0.1 to 0.2 mg/ml after 96 hrs; how it was run: as §2
[12] = test system: Hesperocyparis macrocarpa; test: Phytotoxicity against Cupressus macrocarpa var. lambertiana assessed as browning of twigs at 0.1 to 0.2 mg/ml after 96 hrs; how it was run: as §2

Measured: Activity

C/C=C/C=C\[C@H](O)[C@H]1CCC(=O)O1 [SAPINOFURANONE A]
Toxic: all assays above

C/C=C/C=C\[C@@H](O)[C@H]1CCC(=O)O1 [SAPINOFURANONE B]
Toxic: all assays above
